In ChEMBL document CHEMBL1671676, “In vitro activity of nemonoxacin, a novel nonfluorinated quinolone, against 2,440 clinical isolates” (2009):
In brackets after ≈: the same amount, converted by molar mass.

Assays:
Format in all cases: functional
[1] = system: Streptococcus pneumoniae; assay: Antibacterial activity against Streptococcus pneumoniae assessed as percent cumulative susceptible isolates at minimum inhibitory concentration of 8 ug/ml by CLSI broth microdilution method; design: scale not given: the % may be the effect or the level left
[2] = system: Proteus mirabilis; assay: Antibacterial activity against Proteus mirabilis assessed as percent cumulative susceptible isolates at minimum inhibitory concentration of 8 ug/ml by CLSI broth microdilution method; design: scale not given: the % may be the effect or the level left
[3] = system: Stenotrophomonas maltophilia; assay: Antibacterial activity against Stenotrophomonas maltophilia assessed as percent cumulative susceptible isolates at minimum inhibitory concentration of 0.06 ug/ml by CLSI broth microdilution method; design: scale not given: the % may be the effect or the level left
[4] = system: Acinetobacter baumannii; assay: Antibacterial activity against Acinetobacter baumannii assessed as percent cumulative susceptible isolates at minimum inhibitory concentration of 0.06 ug/ml by CLSI broth microdilution method; design: scale not given: the % may be the effect or the level left
[5] = system: Enterobacter cloacae; assay: Antibacterial activity against Enterobacter cloacae assessed as percent cumulative susceptible isolates at minimum inhibitory concentration of 2 ug/ml by CLSI broth microdilution method; design: scale not given: the % may be the effect or the level left
[6] = system: Staphylococcus aureus; assay: Antibacterial activity against community-associated methicillin-resistant Staphylococcus aureus assessed as percent cumulative susceptible isolates at minimum inhibitory concentration of 1 ug/ml by CLSI broth microdilution method; design: scale not given: the % may be the effect or the level left
[7] = system: Proteus mirabilis; assay: Antibacterial activity against Proteus mirabilis assessed as percent cumulative susceptible isolates at minimum inhibitory concentration of 1 ug/ml by CLSI broth microdilution method; design: scale not given: the % may be the effect or the level left
[8] = system: Proteus mirabilis; assay: Antibacterial activity against Proteus mirabilis assessed as percent cumulative susceptible isolates at minimum inhibitory concentration of 2 ug/ml by CLSI broth microdilution method; design: scale not given: the % may be the effect or the level left
[9] = system: Enterococcus faecalis; assay: Antibacterial activity against Enterococcus faecalis assessed as percent cumulative susceptible isolates at minimum inhibitory concentration of 0.06 ug/ml by CLSI broth microdilution method; design: scale not given: the % may be the effect or the level left
[10] = system: Enterococcus faecalis; assay: Antibacterial activity against Enterococcus faecalis assessed as percent cumulative susceptible isolates at minimum inhibitory concentration of 4 ug/ml by CLSI broth microdilution method; design: scale not given: the % may be the effect or the level left
[11] = system: Pseudomonas aeruginosa; assay: Antibacterial activity against Pseudomonas aeruginosa assessed as percent cumulative susceptible isolates at minimum inhibitory concentration of 4 ug/ml by CLSI broth microdilution method; design: scale not given: the % may be the effect or the level left
[12] = system: Pseudomonas aeruginosa; assay: Antibacterial activity against Pseudomonas aeruginosa assessed as percent cumulative susceptible isolates at minimum inhibitory concentration of 8 ug/ml by CLSI broth microdilution method; design: scale not given: the % may be the effect or the level left
[13] = system: Pseudomonas aeruginosa; assay: Antibacterial activity against Pseudomonas aeruginosa assessed as percent cumulative susceptible isolates at minimum inhibitory concentration of >=[…] by CLSI broth microdilution method; design: scale not given: the % may be the effect or the level left
[14] = system: Stenotrophomonas maltophilia; assay: Antibacterial activity against Stenotrophomonas maltophilia assessed as percent cumulative susceptible isolates at minimum inhibitory concentration of 64 ug/ml by CLSI broth microdilution method; design: scale not given: the % may be the effect or the level left
[15] = system: Staphylococcus aureus; assay: Antibacterial activity against methicillin-susceptible Staphylococcus aureus by CLSI M7-A7 broth microdilution method
Outline: (§1)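 Broth microdilution per CLSI guidelines on clinical isolates, using panels of doubling drug dilutions in cation-adjusted Mueller-Hinton broth with 5% lysed horse blood. MIC read per CLSI, and cumulative percentage of isolates inhibited at each concentration tabulated.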

[16] = system: Staphylococcus aureus; assay: Antibacterial activity against hospital-associated methicillin-resistant Staphylococcus aureus by CLSI M7-A7 broth microdilution method
Outline: (§2)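 Clinical isolates tested by CLSI broth microdilution using 96-well panels of doubling drug dilutions in cation-adjusted Mueller-Hinton broth with 5% lysed horse blood. MIC was read from these panels. Panel quality control used CLSI ATCC strains, including S. pneumoniae 49619, S. aureus 29213, E. faecalis 29212 and E. coli 25922. Cumulative percentages of isolates were tabulated at each MIC.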

[17] = system: Streptococcus pneumoniae; assay: Antibacterial activity against Streptococcus pneumoniae by CLSI M7-A7 broth microdilution method; outline: as §1
[18] = system: Streptococcus pneumoniae; assay: Antibacterial activity against penicillin-resistant Streptococcus pneumoniae by CLSI M7-A7 broth microdilution method; outline: as §1
[19] = system: Pseudomonas aeruginosa; assay: Antibacterial activity against Pseudomonas aeruginosa by CLSI M7-A7 broth microdilution method
[20] = Ratio of fAUC (0 to 24 hrs) in in vitro PK/PD model at 750 mg to MIC for Streptococcus pneumoniae
[21] = system: Staphylococcus aureus; assay: Antibacterial activity against methicillin-susceptible Staphylococcus aureus assessed as percent cumulative susceptible isolates at minimum inhibitory concentration of <=0.008 ug/ml by CLSI broth microdilution method; design: scale not given: the % may be the effect or the level left
[22] = system: Staphylococcus aureus; assay: Antibacterial activity against methicillin-susceptible Staphylococcus aureus assessed as percent cumulative susceptible isolates at minimum inhibitory concentration of 0.03 ug/ml by CLSI broth microdilution method; design: scale not given: the % may be the effect or the level left
[23] = system: Staphylococcus aureus; assay: Antibacterial activity against methicillin-susceptible Staphylococcus aureus assessed as percent cumulative susceptible isolates at minimum inhibitory concentration of 2 ug/ml by CLSI broth microdilution method; design: scale not given: the % may be the effect or the level left
[24] = system: Staphylococcus aureus; assay: Antibacterial activity against methicillin-resistant Staphylococcus aureus assessed as percent cumulative susceptible isolates at minimum inhibitory concentration of […] by CLSI broth microdilution method; design: scale not given: the % may be the effect or the level left
[25] = system: Staphylococcus aureus; assay: Antibacterial activity against methicillin-resistant Staphylococcus aureus assessed as percent cumulative susceptible isolates at minimum inhibitory concentration of 0.03 ug/ml by CLSI broth microdilution method; design: scale not given: the % may be the effect or the level left; outline: as §2
[26] = system: Staphylococcus aureus; assay: Antibacterial activity against methicillin-resistant Staphylococcus aureus assessed as percent cumulative susceptible isolates at minimum inhibitory concentration of 0.06 ug/ml by CLSI broth microdilution method; design: scale not given: the % may be the effect or the level left
[27] = system: Staphylococcus aureus; assay: Antibacterial activity against methicillin-resistant Staphylococcus aureus assessed as percent cumulative susceptible isolates at minimum inhibitory concentration of 4 ug/ml by CLSI broth microdilution method; design: scale not given: the % may be the effect or the level left
[28] = system: Enterococcus faecium; assay: Antibacterial activity against Enterococcus faecium assessed as percent cumulative susceptible isolates at minimum inhibitory concentration of […] by CLSI broth microdilution method; design: scale not given: the % may be the effect or the level left
[29] = system: Escherichia coli; assay: Antibacterial activity against Escherichia coli assessed as percent cumulative susceptible isolates at minimum inhibitory concentration of <=[…] by CLSI broth microdilution method; design: scale not given: the % may be the effect or the level left
[30] = system: Escherichia coli; assay: Antibacterial activity against Escherichia coli assessed as percent cumulative susceptible isolates at minimum inhibitory concentration of 64 ug/ml by CLSI broth microdilution method; design: scale not given: the % may be the effect or the level left
[31] = system: Klebsiella pneumoniae; assay: Antibacterial activity against Klebsiella pneumoniae assessed as percent cumulative susceptible isolates at minimum inhibitory concentration of <=[…] by CLSI broth microdilution method; design: scale not given: the % may be the effect or the level left
[32] = system: Klebsiella oxytoca; assay: Antibacterial activity against Klebsiella oxytoca assessed as percent cumulative susceptible isolates at minimum inhibitory concentration of 1 ug/ml by CLSI broth microdilution method; design: scale not given: the % may be the effect or the level left
[33] = system: Staphylococcus aureus; assay: Antibacterial activity against Levofloxacin-susceptible Staphylococcus aureus assessed as percent cumulative susceptible isolates at minimum inhibitory concentration of […] by CLSI broth microdilution method; design: scale not given: the % may be the effect or the level left
[34] = system: Staphylococcus aureus; assay: Antibacterial activity against non-levofloxacin susceptible Staphylococcus aureus assessed as percent cumulative susceptible isolates at minimum inhibitory concentration of 0.5 ug/ml by CLSI broth microdilution method; design: scale not given: the % may be the effect or the level left
[35] = system: Staphylococcus aureus; assay: Antibacterial activity against community-associated methicillin-resistant Staphylococcus aureus assessed as percent cumulative susceptible isolates at minimum inhibitory concentration of 0.06 ug/ml by CLSI broth microdilution method; design: scale not given: the % may be the effect or the level left
[36] = system: Staphylococcus aureus; assay: Antibacterial activity against community-associated methicillin-resistant Staphylococcus aureus assessed as percent cumulative susceptible isolates at minimum inhibitory concentration of 0.5 ug/ml by CLSI broth microdilution method; design: scale not given: the % may be the effect or the level left
[37] = system: Staphylococcus aureus; assay: Antibacterial activity against hospital-associated methicillin-resistant Staphylococcus aureus assessed as percent cumulative susceptible isolates at minimum inhibitory concentration of 2 ug/ml by CLSI broth microdilution method; design: scale not given: the % may be the effect or the level left; outline: as §2

`C[C@H]1COc2c(N3CCN(C)CC3)c(F)cc3c(=O)c(C(=O)O)cn1c23.C[C@H]1COc2c(N3CCN(C)CC3)c(F)cc3c(=O)c(C(=O)O)cn1c23.O` [LEVOFLOXACIN] gave an Activity [1] of 99.5%, an Activity [2] of 97% and an Activity [3] of 3.8%. For the same compound, the Activity [4] was 6.7%, the Activity [5] was 93.1% and the Activity [6] was 32%.

For `COc1c(N2C[C@@H](C)C[C@H](N)C2)ccc2c(=O)c(C(=O)O)cn(C3CC3)c12` [NEMONOXACIN], the Activity [7] was 75.8%, the Activity [8] was 78.8% and the Activity [9] was 18.5%. It also gave an Activity [10] of 98.8%, an Activity [11] of 78.1% and an Activity [12] of 78.8%. For the same compound, the Activity [13] was 100%, the Activity [14] was 100% and the MIC90 [15] was 0.12 µg/mL (≈ 0.323 µM). The MIC [16] was no less than 4 µg/mL, the MIC90 [17] was 0.015 µg/mL (≈ 0.0404 µM) and the MIC90 [18] was 0.03 µg/mL (≈ 0.0808 µM). It also gave an MIC90 [19] of no less than 8 µg/mL, a RatioAUC/MIC [20] greater than 393 and an Activity [21] of 5.6%. For the same compound, the Activity [22] was 71.9%, the Activity [23] was 96% and the Activity [24] was 4.7%. It also gave an Activity [25] of 6.3%, an Activity [26] of 6.3% and an Activity [27] of 65.4%. For the same compound, the Activity [28] was 15.8%, the Activity [29] was 0.2% and the Activity [30] was 98.2%. The Activity [31] was 0.5%, the Activity [32] was 100% and the Activity [33] was 33.8%. For the same compound, the Activity [34] was 19%, the Activity [35] was 28% and the Activity [36] was 92%. For the same compound, the Activity [37] was 22.2%.
